# ChEMBL document CHEMBL1821682, “Synthesis of new 2'-deoxy-2'-fluoro-4'-azido nucleoside analogues as potent anti-HIV agents” (Eur J Med Chem, 2011)
# What was measured:
# [1] = test system: Human immunodeficiency virus 1; experiment: Antiviral activity against vesicular stomatitis virus G-pseudotyped Human immunodeficiency virus 1 NL4-3 infected in human MT2 cells assessed as inhibition of viral replication after 48 hrs by luciferase activity reporter gene assay; type: functional, organism-based
# How it was run: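 Pseudovirus made by Ca3(PO4)2 co-transfection of 293 cells with env-deficient pNL4-3.luc.R−E− and VSV-G plasmid; supernatant harvested 48 h, 0.45 μm filtered. MT-2 cells (1.2×10⁵/well) pre-incubated with compound 15 min, then infected; solvent-only control. After 48 h cells lysed and luciferase measured; EC50 from dose-dependent inhibition, averaged from at least two experiments.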
# [2] = test system: Human immunodeficiency virus 1; experiment: Antiviral activity against Human immunodeficiency virus 1 NL4-3 infected in human TZM-bl cells assessed as reduction in relative luminescence units after 48 hrs by luciferase reporter gene assay; type: functional, organism-based; details: Human immunodeficiency virus 1, NL4-3, TZM-bl
# [3] = test system: Human immunodeficiency virus 1; experiment: Antiviral activity against Human immunodeficiency virus 1 NL4-3 harboring reverse transcriptase K101E mutant infected in human TZM-bl cells assessed as reduction in relative luminescence units after 48 hrs by luciferase reporter gene assay; type: functional, organism-based; details: Human immunodeficiency virus 1, NL4-3, TZM-bl
# [4] = test system: Human immunodeficiency virus 1; experiment: Antiviral activity against NNRTI-resistant Human immunodeficiency virus 1 RTMDR infected in human TZM-bl cells assessed as reduction in relative luminescence units after 48 hrs by luciferase reporter gene assay; type: functional, organism-based
# [5] = test system: Human immunodeficiency virus 1; experiment: Antiviral activity against NRTI-resistant Human immunodeficiency virus 1 7324-1 harboring reverse transcriptase M41L, D67N, K70R, T215F, K219E and T69N mutant infected in human TZM-bl cells assessed as reduction in relative luminescence units after 48 hrs by luciferase reporter gene assay; type: functional, organism-based; details: Human immunodeficiency virus 1, 7324-1, TZM-bl
# How it was run: (§1)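 Panel of eleven NRTI-resistant strains from the NIH Reagent Program plus wild-type NL4-3; highest concentration tested 40,000 nM. EC50 = concentration inhibiting HIV by 50%, averaged from at least two separate experiments.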
# [6] = test system: Human immunodeficiency virus 1; experiment: Antiviral activity against NRTI-resistant Human immunodeficiency virus 1 7324-4 harboring reverse transcriptase M41L, K70R, T215F and K219E mutant infected in human TZM-bl cells assessed as reduction in relative luminescence units after 48 hrs by luciferase reporter gene assay; type: functional, organism-based; details: Human immunodeficiency virus 1, 7324-4, TZM-bl; how it was run: as §1
# [7] = test system: Human immunodeficiency virus 1; experiment: (§2) Antiviral activity against NRTI-resistant Human immunodeficiency virus 1 10076-4 harboring reverse transcriptase M41L, T215Y and M184V mutant infected in human TZM-bl cells assessed as reduction in relative luminescence units after 48 hrs by luciferase reporter gene assay; type: functional, organism-based; details: Human immunodeficiency virus 1, 10076-4, TZM-bl; how it was run: as §1
# [8] = test system: Human immunodeficiency virus 1; experiment: Antiviral activity against NRTI-resistant Human immunodeficiency virus 1 7295-1 harboring reverse transcriptase D67N, K70R, T215F, K219Q, M184V and T69N mutant infected in human TZM-bl cells assessed as reduction in relative luminescence units after 48 hrs by luciferase reporter gene assay; type: functional, organism-based; details: Human immunodeficiency virus 1, 7295-1, TZM-bl; how it was run: as §1
# [9] = test system: Human immunodeficiency virus 1; experiment: as §2, with “4755-5” for “10076-4”, “D67N, L210W, T215Y, M184V, T69D, E44D” for “T215Y”, “V118I” for “M184V”; type: functional, organism-based; details: Human immunodeficiency virus 1, 4755-5, TZM-bl; how it was run: as §1
# [10] = test system: Human immunodeficiency virus 1; experiment: Antiviral activity against NRTI-resistant Human immunodeficiency virus 1 6463-13 harboring reverse transcriptase M41L, D67N, L210W, T215Y, M184V and V118I mutant infected in human TZM-bl cells assessed as reduction in relative luminescence units after 48 hrs by luciferase reporter gene assay; type: functional, organism-based; details: Human immunodeficiency virus 1, 6463-13, TZM-bl; how it was run: as §1
# [11] = test system: Human immunodeficiency virus 1; experiment: Antiviral activity against NRTI-resistant Human immunodeficiency virus 1 7303-3 harboring reverse transcriptase M41L, D67N, L210W, T215Y, T69D, E44D and V118I mutant infected in human TZM-bl cells assessed as reduction in relative luminescence units after 48 hrs by luciferase reporter gene assay; type: functional, organism-based; details: Human immunodeficiency virus 1, 7303-3, TZM-bl; how it was run: as §1
# [12] = test system: Human immunodeficiency virus 1; experiment: Antiviral activity against NRTI-resistant Human immunodeficiency virus 1 1617-1 harboring reverse transcriptase K70G, M184V, T69K, V75I, F77L, F116Y and Q151M mutant infected in human TZM-bl cells assessed as reduction in relative luminescence units after 48 hrs by luciferase reporter gene assay; type: functional, organism-based; details: Human immunodeficiency virus 1, 1617-1, TZM-bl; how it was run: as §1
# [13] = test system: Human immunodeficiency virus 1; experiment: Antiviral activity against NRTI-resistant Human immunodeficiency virus 1 35764-2 harboring reverse transcriptase V75I, F77L, F116Y and Q151M mutant infected in human TZM-bl cells assessed as reduction in relative luminescence units after 48 hrs by luciferase reporter gene assay; type: functional, organism-based; details: Human immunodeficiency virus 1, 35764-2, TZM-bl; how it was run: as §1
# [14] = test system: Human immunodeficiency virus 1; experiment: Antiviral activity against NRTI-resistant Human immunodeficiency virus 1 29129-2 harboring reverse transcriptase M41L, D67N, L210W, T215Y and M184V mutant infected in human TZM-bl cells assessed as reduction in relative luminescence units after 48 hrs by luciferase reporter gene assay; type: functional, organism-based; details: Human immunodeficiency virus 1, 29129-2, TZM-bl; how it was run: as §1
# [15] = test system: Human immunodeficiency virus 1; experiment: Antiviral activity against NRTI-resistant Human immunodeficiency virus 1 56252-1 harboring reverse transcriptase K70R, V75I, F77L, F116Y, Q151M and K65R mutant infected in human TZM-bl cells assessed as reduction in relative luminescence units after 48 hrs by luciferase reporter gene assay; type: functional, organism-based; details: Human immunodeficiency virus 1, 56252-1, TZM-bl; how it was run: as §1
# [16] = test system: Human immunodeficiency virus 1; experiment: Antiviral activity against […] infected in human TZM-bl cells assessed as reduction in relative luminescence units after 48 hrs by luciferase reporter gene assay; type: functional, organism-based; details: Human immunodeficiency virus 1, NL4-3, TZM-bl; how it was run: as §1
# [17] = Cytotoxicity activity against human TZM-bl by CellTiter-Glo luminescent cell viability assay; type: cell-based
# How it was run: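 Viable TZM-bl cells (HeLa-derived) quantified by luminescent ATP read-out after exposure to compound, tested up to a top concentration of 140 μM. IC50 taken as the concentration that inhibits cell growth by 50%, averaged from at least three separate experiments.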
# [18] = test system: HepG2; experiment: Cytotoxicity activity against human HepG2 by CellTiter-Glo luminescent cell viability assay; type: cell-based
# How it was run: (§3)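 CellTiter-Glo luminescent viability assay quantifying ATP in metabolically active cells; PBMC were PHA-activated. Highest concentration tested 140 μM. IC50 = concentration inhibiting cell growth by 50%, averaged from at least three separate experiments.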
# [19] = test system: HEK-293T; experiment: Cytotoxicity activity against human 293T by CellTiter-Glo luminescent cell viability assay; type: cell-based; how it was run: as §3
# [20] = test system: MT4; experiment: Cytotoxicity activity against human MT4 by CellTiter-Glo luminescent cell viability assay; type: cell-based; how it was run: as §3
# [21] = Cytotoxicity activity against human ACH2 by CellTiter-Glo luminescent cell viability assay; details: ACH-2; how it was run: as §3
# [22] = test system: PBMC; experiment: Cytotoxicity activity against human PBMC by CellTiter-Glo luminescent cell viability assay; type: cell-based; how it was run: as §3
compound,measurement,setting,value
[N-]=[N+]=N[C@]1(CO)O[C@@H](n2ccc(N)nc2=O)[C@@H](F)[C@@H]1O,EC50,[1]; mt2,0.13 nM
same,EC50,[2],0.086 nM
same,EC50,[3],0.15 nM
same,EC50,[4],0.11 nM
same,EC50,[5],0.595 nM
same,EC50,[6],0.735 nM
same,EC50,[7],> 40000 nM
same,EC50,[8],> 40000 nM
same,EC50,[9],> 40000 nM
same,EC50,[10],> 40000 nM
same,EC50,[11],0.56 nM
same,EC50,[12],32.2 nM
same,EC50,[13],0.42 nM
same,EC50,[14],> 40000 nM
same,EC50,[15],0.525 nM
same,EC50,[16],0.318 nM
same,IC50,[17],> 140000 nM
same,IC50,[18],> 140000 nM
same,IC50,[19],> 140000 nM
same,IC50,[20],120 nM
same,IC50,[21],110 nM
same,IC50,[22],150 nM
[N-]=[N+]=N[C@]1(CO)O[C@@H](n2ccc(N)nc2=O)[C@@H](F)[C@@H]1O [RO-0622],EC50,[1]; mt2,0.3 nM
Cc1cn([C@H]2C[C@H](N=[N+]=[N-])[C@@H](CO)O2)c(=O)[nH]c1=O [ZIDOVUDINE],EC50,"[1]; Human immunodeficiency virus 1, NL4-3, MT2, 48 h",47 nM
